pIC50: −log10 of the molar value.
Legend:
[1] = target: T1, Monoglyceride lipase (Homo sapiens, UniProt Q99685); assay: Inhibition of human recombinant MAGL using 7-HCA as substrate preincubated for 30 mins followed by substrate addition measured after 60 mins by fluorescence assay
T1 sequence (Q99685 whole entry): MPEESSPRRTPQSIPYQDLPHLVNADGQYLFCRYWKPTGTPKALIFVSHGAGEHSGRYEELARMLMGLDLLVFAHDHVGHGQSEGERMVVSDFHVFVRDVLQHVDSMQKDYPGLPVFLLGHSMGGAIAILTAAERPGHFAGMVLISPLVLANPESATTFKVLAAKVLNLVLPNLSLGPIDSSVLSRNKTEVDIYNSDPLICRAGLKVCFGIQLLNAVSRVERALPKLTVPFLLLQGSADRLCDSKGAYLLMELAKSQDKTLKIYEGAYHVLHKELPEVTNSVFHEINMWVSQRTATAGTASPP
Summary of the method: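 Reaction started with 7-HCA (5 μM final), run 60 min, fluorescence Ex/Em 340/465. Percent inhibition versus no-compound and full-inhibition controls; IC50 from four-parameter fit.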

[2] = target: T2, Monoacylglycerol lipase ABHD6 (Homo sapiens) (UniProt Q9BV23); assay: Inhibition of human ABHD6 at 1 to 10 uM relative to control
T2 sequence (whole entry): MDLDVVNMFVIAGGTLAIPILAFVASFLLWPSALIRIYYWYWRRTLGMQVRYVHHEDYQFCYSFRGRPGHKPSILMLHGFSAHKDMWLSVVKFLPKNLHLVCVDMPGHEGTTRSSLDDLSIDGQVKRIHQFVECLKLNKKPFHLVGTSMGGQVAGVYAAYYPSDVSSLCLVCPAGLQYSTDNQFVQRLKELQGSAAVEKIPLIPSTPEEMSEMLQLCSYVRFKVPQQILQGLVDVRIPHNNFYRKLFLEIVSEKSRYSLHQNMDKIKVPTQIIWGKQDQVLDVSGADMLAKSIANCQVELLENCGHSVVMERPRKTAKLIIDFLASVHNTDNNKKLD

[3] = target: T3, Cocaine esterase (Homo sapiens, UniProt O00748); assay: Inhibition of human CES2 at 1 to 10 uM relative to control
T3 sequence (O00748 whole entry): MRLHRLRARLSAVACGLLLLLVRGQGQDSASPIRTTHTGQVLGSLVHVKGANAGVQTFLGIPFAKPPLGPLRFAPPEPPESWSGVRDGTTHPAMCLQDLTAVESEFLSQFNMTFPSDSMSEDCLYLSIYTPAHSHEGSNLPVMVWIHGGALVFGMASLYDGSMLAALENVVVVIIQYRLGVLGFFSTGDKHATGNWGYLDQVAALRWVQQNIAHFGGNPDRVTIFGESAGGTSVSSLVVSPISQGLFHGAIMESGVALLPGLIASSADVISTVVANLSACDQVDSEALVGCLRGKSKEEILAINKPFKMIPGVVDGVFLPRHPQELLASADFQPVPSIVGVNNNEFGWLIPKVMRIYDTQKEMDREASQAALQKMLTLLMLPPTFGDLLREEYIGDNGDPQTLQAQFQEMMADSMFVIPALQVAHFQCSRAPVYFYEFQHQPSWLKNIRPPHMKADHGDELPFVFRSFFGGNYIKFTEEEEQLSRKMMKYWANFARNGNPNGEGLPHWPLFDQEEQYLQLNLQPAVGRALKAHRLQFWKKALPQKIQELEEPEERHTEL

[4] = target: T4, Monoglyceride lipase (Homo sapiens) (UniProt Q99685); assay: Inhibition of human recombinant MAGL at 1 to 10 uM using 7-HCA as substrate preincubated for 30 mins followed by substrate addition measured after 60 mins by fluorescence assay relative to control
T4 sequence (whole entry): T1 sequence (Q99685 whole entry)

[5] = target: T5, Fatty-acid amide hydrolase 1 (Homo sapiens) (UniProt O00519); assay: Inhibition of human recombinant FAAH at 10 uM using arachidonoyl-AMC as substrate preincubated for 30 mins followed by substrate addition measured after 60 mins by fluorescence assay relative to control
T5 sequence (whole entry): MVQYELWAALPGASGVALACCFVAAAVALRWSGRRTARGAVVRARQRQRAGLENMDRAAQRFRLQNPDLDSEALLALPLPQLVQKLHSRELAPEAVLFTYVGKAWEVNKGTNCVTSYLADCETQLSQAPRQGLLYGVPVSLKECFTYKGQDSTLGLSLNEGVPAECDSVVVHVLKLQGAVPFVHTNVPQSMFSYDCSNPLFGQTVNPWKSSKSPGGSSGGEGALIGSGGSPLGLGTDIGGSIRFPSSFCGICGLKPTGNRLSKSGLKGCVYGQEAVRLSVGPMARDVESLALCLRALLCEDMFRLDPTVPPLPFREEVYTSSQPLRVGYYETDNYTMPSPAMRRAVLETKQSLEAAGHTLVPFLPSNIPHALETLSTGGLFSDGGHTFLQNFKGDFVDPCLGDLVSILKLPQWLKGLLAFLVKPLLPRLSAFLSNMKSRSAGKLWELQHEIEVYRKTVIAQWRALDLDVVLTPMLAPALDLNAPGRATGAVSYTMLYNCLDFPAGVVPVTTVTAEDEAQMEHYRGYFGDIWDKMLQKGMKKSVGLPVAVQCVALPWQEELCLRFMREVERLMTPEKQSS

[6] = target: T4, Monoglyceride lipase (Homo sapiens); assay: Ratio of Kinact to Ki for human recombinant MAGL using 7-HCA as substrate after 60 mins by fluorescence assay
Summary of the method: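 Run as the MAGL 7-HCA assay, but substrate added with no preincubation (T = 0), fluorescence read every minute at decreasing compound concentrations to give progress curves. kobs from each curve; kinact/KI from a plot of kobs against compound concentration.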

[7] = target: T6, Fatty-acid amide hydrolase 1 (Homo sapiens, UniProt O00519); assay: Inhibition of human recombinant FAAH using arachidonoyl-AMC as substrate preincubated for 30 mins followed by substrate addition measured after 60 mins by fluorescence assay
T6 sequence (O00519 whole entry): T5 sequence (whole entry)
Summary of the method: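 Human recombinant FAAH (0.0125 unit final) in 50 mM Tris pH 9.0, 1 mM EDTA, preincubated 30 min at room temperature with compound (final 30 μM–0.3 nM). Arachidonoyl-AMC added (5 μM final), reaction run 60 min, fluorescence Ex/Em 355/460. Percent inhibition versus no-compound and full-inhibition controls.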

[8] = Ratio of unbound drug level in C57Bl6 mouse brain to plasma at 10 mg/kg, sc; format: ADME, organism-based
Summary of the method: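 Subcutaneous dosing of C57Bl6 mice in DMSO/Cremophor/saline (5:5:90). Plasma (NaF/K2EDTA tubes) and cerebellum collected at 0.5–24 h, 3 mice per time point. Cerebellum diluted 1:4 (w/v) with water and homogenized; samples deproteinated with methanol/acetonitrile plus internal standard, then HPLC-MS/MS. LLOQ 1.0 ng/mL plasma, 0.5 ng/mL brain homogenate. PK parameters by noncompartmental analysis.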

SMILES | pIC50 [1] | inhibition [2] [%] | inhibition (INH) [3] [%] | inhibition [4] [%] | inhibition [5] [%] | Ratio [6] [M⁻¹ s⁻¹] | pIC50 [7] | Kp uu [8]
O=C(OC(C(F)(F)F)C(F)(F)F)N1CCC(c2ccn(-c3ccccc3)n2)CC1 | 8.70 | > 70 | > 70 | > 70 | > 70 |  |  | 
O=C(OC(C(F)(F)F)C(F)(F)F)N1CC(c2ccn(-c3ccccc3)n2)C1 | 9.74 | > 70 | > 70 | > 70 | > 70 | 1.14e+06 | 6.59 | 0.6

Source: ChEMBL document CHEMBL4028902, “Azetidine and Piperidine Carbamates as Efficient, Covalent Inhibitors of Monoacylglycerol Lipase” (J Med Chem, 2017)
